From ChEMBL document CHEMBL1759915, “Synthesis and anticancer effects of some novel pyrazolo[3,4-d]pyrimidine derivatives by generating reactive oxygen species in human breast adenocarcinoma cells” (Eur J Med Chem, 2011)
In brackets after ≈: the same amount, converted by molar mass.

Tests used:
MCF7 [1] = experiment: Effect on CAT level in human MCF7 cells assessed per mg protein at 20 ug/ml after 24 hrs (reference value: 7.90+/- 0.67 U/mg of protein); type: functional
MCF7 [2] = experiment: Effect on hydrogen peroxide level in human MCF7 cells assessed per mg protein at 5 ug/ml by Wolf's method after 24 hrs (reference value: 12.50 +/- 1.54 nmol/mg of protein); type: functional
MCF7 [3] = experiment: Effect on RNA level in human MCF7 cells assessed per 10 '6 cells at 10 ug/ml after 24 hrs (reference value: 11.50 +/- 0.70 ug/10^6 cells); type: functional
Summary of the method: (§1)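 After 24 h exposure of MCF-7 cells to compound at 2, 5, 10 or 20 µg/ml at 37 °C, nucleic acids were precipitated from cell homogenates. DNA was extracted and assayed by the Zhou et al. method, and RNA by a kit-derived procedure. Results given per 10⁶ cells as means ± S.E. of four experiments versus untreated control.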

MCF7 [4] = experiment: Effect on SOD level in human MCF7 cells assessed per mg protein at 20 ug/ml after 24 hrs (reference value: 27.61+/- 3.72 U/mg of protein); type: functional
MCF7 [5] = experiment: Effect on RNA level in human MCF7 cells assessed per 10 '6 cells at 2 ug/ml after 24 hrs (reference value: 11.50 +/- 0.70 ug/10^6 cells); type: functional; summary of the method: as §1
MCF7 [6] = experiment: Effect on glutathione level in human MCF7 cells assessed per mg protein at 5 ug/ml by Ellman method after 24 hrs (reference value: 39.82 +/- 4.20 nmol/mg of protein); type: functional
MCF7 [7] = experiment: Effect on CAT level in human MCF7 cells assessed per mg protein at 5 ug/ml after 24 hrs (reference value: 7.90+/- 0.67 U/mg of protein); type: functional
MCF7 [8] = experiment: Effect on RNA level in human MCF7 cells assessed per 10 '6 cells at 20 ug/ml after 24 hrs (reference value: 11.50 +/- 0.70 ug/10^6 cells); type: functional; summary of the method: as §1
MCF7 [9] = experiment: Effect on DNA level in human MCF7 cells assessed per 10 '6 cells at 5 ug/ml after 24 hrs (reference value: 6.80 +/- 0.70 ug/10^6 cells); type: functional; summary of the method: as §1
MCF7 [10] = experiment: Effect on SOD level in human MCF7 cells assessed per mg protein at 2 ug/ml after 24 hrs (reference value: 27.61+/- 3.72 U/mg of protein); type: functional
MCF7 [11] = experiment: Effect on DNA level in human MCF7 cells assessed per 10 '6 cells at 20 ug/ml after 24 hrs (reference value: 6.80 +/- 0.70 ug/10^6 cells); type: functional; summary of the method: as §1
MCF7 [12] = experiment: Effect on SOD level in human MCF7 cells assessed per mg protein at 5 ug/ml after 24 hrs (reference value: 27.61+/- 3.72 U/mg of protein); type: functional
MCF7 [13] = experiment: Effect on RNA level in human MCF7 cells assessed per 10 '6 cells at 5 ug/ml after 24 hrs (reference value: 11.50 +/- 0.70 ug/10^6 cells); type: functional; summary of the method: as §1
MCF7 [14] = experiment: Increase in SOD level in human MCF7 cells; type: functional, cell-based
MCF7 [15] = experiment: Effect on glutathione peroxidase level in human MCF7 cells assessed per mg protein at 5 ug/ml after 24 hrs (reference value: 11.20 +/- 1.36 U/mg of protein); type: functional
MCF7 [16] = experiment: Effect on SOD level in human MCF7 cells assessed per mg protein at 10 ug/ml after 24 hrs (reference value: 27.61+/- 3.72 U/mg of protein); type: functional
MCF7 [17] = experiment: Effect on hydrogen peroxide level in human MCF7 cells assessed per mg protein at 2 ug/ml by Wolf's method after 24 hrs (reference value: 12.50 +/- 1.54 nmol/mg of protein); type: functional
MCF7 [18] = experiment: Effect on glutathione level in human MCF7 cells assessed per mg protein at 2 ug/ml by Ellman method after 24 hrs (reference value: 39.82 +/- 4.20 nmol/mg of protein); type: functional
MCF7 [19] = experiment: Effect on hydrogen peroxide level in human MCF7 cells assessed per mg protein at 10 ug/ml by Wolf's method after 24 hrs (reference value: 12.50 +/- 1.54 nmol/mg of protein); type: functional
MCF7 [20] = experiment: Effect on glutathione level in human MCF7 cells assessed per mg protein at 20 ug/ml by Ellman method after 24 hrs (reference value: 39.82 +/- 4.20 nmol/mg of protein); type: functional
MCF7 [21] = experiment: Increase in hydrogen peroxide level in human MCF7 cells; type: functional, cell-based
MCF7 [22] = experiment: Effect on glutathione peroxidase level in human MCF7 cells assessed per mg protein at 20 ug/ml after 24 hrs (reference value: 11.20 +/- 1.36 U/mg of protein); type: functional
MCF7 [23] = experiment: Effect on DNA level in human MCF7 cells assessed per 10 '6 cells at 2 ug/ml after 24 hrs (reference value: 6.80 +/- 0.70 ug/10^6 cells); type: functional; summary of the method: as §1
MCF7 [24] = experiment: Effect on CAT level in human MCF7 cells assessed per mg protein at 2 ug/ml after 24 hrs (reference value: 7.90+/- 0.67 U/mg of protein); type: functional
MCF7 [25] = experiment: Effect on hydrogen peroxide level in human MCF7 cells assessed per mg protein at 20 ug/ml by Wolf's method after 24 hrs (reference value: 12.50 +/- 1.54 nmol/mg of protein); type: functional
MCF7 [26] = experiment: Decrease in glutathione peroxidase level in human MCF7 cells; type: functional, cell-based
MCF7 [27] = experiment: Antiproliferative activity against human MCF7 cells after 24 hrs by MTT assay; type: functional, cell-based; conditions: for IC50: MCF7, 24 h
Summary of the method: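 MCF-7 cells (DMEM, 10% heat-inactivated FCS, penicillin/streptomycin, 37 °C, 5% CO2) plated at 0.65 × 10⁵ cells/well and given 24 h to attach. Exposed to compound or cisplatin at 2, 5, 10 or 20 µg/ml for 24 h at 37 °C. MTT added for 4 h, formazan dissolved in DMSO, absorbance read at 570 nm. Viability taken relative to untreated cells and IC50 derived.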

MCF7 [28] = experiment: Effect on CAT level in human MCF7 cells assessed per mg protein at 10 ug/ml after 24 hrs (reference value: 7.90+/- 0.67 U/mg of protein); type: functional
MCF7 [29] = experiment: Effect on glutathione level in human MCF7 cells assessed per mg protein at 10 ug/ml by Ellman method after 24 hrs (reference value: 39.82 +/- 4.20 nmol/mg of protein); type: functional
MCF7 [30] = experiment: Effect on glutathione peroxidase level in human MCF7 cells assessed per mg protein at 10 ug/ml after 24 hrs (reference value: 11.20 +/- 1.36 U/mg of protein); type: functional
MCF7 [31] = experiment: Decrease in glutathione level in human MCF7 cells; type: functional, cell-based
MCF7 [32] = experiment: Decrease in CAT level in human MCF7 cells; type: functional, cell-based
MCF7 [33] = experiment: Effect on DNA level in human MCF7 cells assessed per 10 '6 cells at 10 ug/ml after 24 hrs (reference value: 6.80 +/- 0.70 ug/10^6 cells); type: functional; summary of the method: as §1
MCF7 [34] = experiment: Effect on glutathione peroxidase level in human MCF7 cells assessed per mg protein at 2 ug/ml after 24 hrs (reference value: 11.20 +/- 1.36 U/mg of protein); type: functional
MCF7 [35] = experiment: Decrease in DNA level in human MCF7 cells assessed per 10 '6 cells after 24 hrs relative to control; type: functional, cell-based; summary of the method: as §1
MCF7 [36] = experiment: Decrease in RNA level in human MCF7 cells assessed per 10 '6 cells after 24 hrs relative to control; type: functional, cell-based; summary of the method: as §1

Structure (SMILES)	Activity (MCF7 [1]) [U/mg protein]	Activity (MCF7 [2]) [nmol]	Activity (MCF7 [3]) [µg/10^6 cells]	Activity (MCF7 [4]) [U/mg protein]	Activity (MCF7 [5]) [µg/10^6 cells]	Activity (MCF7 [6]) [nmol]	Activity (MCF7 [7]) [U/mg protein]	Activity (MCF7 [8]) [µg/10^6 cells]	Activity (MCF7 [9]) [µg/10^6 cells]	Activity (MCF7 [10]) [U/mg protein]	Activity (MCF7 [11]) [µg/10^6 cells]	Activity (MCF7 [12]) [U/mg protein]	Activity (MCF7 [13]) [µg/10^6 cells]	Activity (MCF7 [14])	Activity (MCF7 [15]) [U/mg protein]	Activity (MCF7 [16]) [U/mg protein]	Activity (MCF7 [17]) [nmol]	Activity (MCF7 [18]) [nmol]	Activity (MCF7 [19]) [nmol]	Activity (MCF7 [20]) [nmol]	other results
CCOCCSc1ncnc2c1cnn2-c1nc(C)nc2sc3c(c12)-c1ccccc1CC3	3.2	30.5	6.5	251	7.9	25	4.5	6.2	4.2	85.7	3	115	7	Dose-dependent effect	7	190	30.3	30	40	18.6	Activity (MCF7 [21]): Dose-dependent effect; Activity (MCF7 [22]): 5.25 U/mg protein; Activity (MCF7 [23]): 4.6 µg/10^6 cells; Activity (MCF7 [24]): 5.2 U/mg protein; Activity (MCF7 [25]): 55 nmol; Activity (MCF7 [26]): Dose-dependent effect; Activity (MCF7 [27]): Dose-dependent effect; IC50 (MCF7 [27]): 6.4 µg/mL (≈ 13.5 µM); Activity (MCF7 [28]): 4 U/mg protein; Activity (MCF7 [29]): 20.25 nmol; Activity (MCF7 [30]): 6 U/mg protein; Activity (MCF7 [31]): Dose-dependent effect; Activity (MCF7 [32]): Dose-dependent effect; Activity (MCF7 [33]): 3.75 µg/10^6 cells; Activity (MCF7 [34]): 7.35 U/mg protein; Activity (MCF7 [35]): Dose-dependent effect; Activity (MCF7 [36]): Dose-dependent effect
Cc1nc(-n2ncc3c(=O)[nH]cnc32)c2c3c(sc2n1)CCc1ccccc1-3	2.3	40.6	5.81	290	7.6	18.66	3.6	5.25	3.8	95.6	2.7	126	6.4	Dose-dependent effect	5.5	240	32	27.9	52	16	Activity (MCF7 [21]): Dose-dependent effect; Activity (MCF7 [22]): 2.65 U/mg protein; Activity (MCF7 [23]): 4.2 µg/10^6 cells; Activity (MCF7 [24]): 4 U/mg protein; Activity (MCF7 [25]): 60.3 nmol; Activity (MCF7 [26]): Dose-dependent effect; Activity (MCF7 [27]): Dose-dependent effect; IC50 (MCF7 [27]): 4.4 µg/mL (≈ 11.4 µM); Activity (MCF7 [28]): 2.8 U/mg protein; Activity (MCF7 [29]): 17.7 nmol; Activity (MCF7 [30]): 3.11 U/mg protein; Activity (MCF7 [31]): Dose-dependent effect; Activity (MCF7 [32]): Dose-dependent effect; Activity (MCF7 [33]): 3 µg/10^6 cells; Activity (MCF7 [34]): 6.9 U/mg protein; Activity (MCF7 [35]): Dose-dependent effect; Activity (MCF7 [36]): Dose-dependent effect
COCCSc1ncnc2c1cnn2-c1nc(C)nc2sc3c(c12)-c1ccccc1CC3	2.1	45.77	5.21	310	6.2	20.95	3.4	4.8	3.44	105	2.5	136	5.72	Dose-dependent effect	5.65	310	30.75	23.6	58.5	15.6	Activity (MCF7 [21]): Dose-dependent effect; Activity (MCF7 [22]): 2.9 U/mg protein; Activity (MCF7 [23]): 4 µg/10^6 cells; Activity (MCF7 [24]): 3.9 U/mg protein; Activity (MCF7 [25]): 66.8 nmol; Activity (MCF7 [26]): Dose-dependent effect; Activity (MCF7 [27]): Dose-dependent effect; IC50 (MCF7 [27]): 4.3 µg/mL (≈ 9.34 µM); Activity (MCF7 [28]): 3 U/mg protein; Activity (MCF7 [29]): 18.75 nmol; Activity (MCF7 [30]): 4 U/mg protein; Activity (MCF7 [31]): Dose-dependent effect; Activity (MCF7 [32]): Dose-dependent effect; Activity (MCF7 [33]): 2.96 µg/10^6 cells; Activity (MCF7 [34]): 6 U/mg protein; Activity (MCF7 [35]): Dose-dependent effect; Activity (MCF7 [36]): Dose-dependent effect
